Results reported in ChEMBL document CHEMBL1143378, “Inactivation of GABA transaminase by 3-chloro-1-(4-hydroxyphenyl)propan-1-one” (Bioorg Med Chem Lett, 2009).
Activity calls are given as the source filed them. The calls are words filed in the database; no cut-off is given here.

How the values were obtained:
Format in all cases: tissue-based
[1] = biological target: T1, 4-aminobutyrate aminotransferase, mitochondrial (Rattus norvegicus, UniProt P50554); test: Inhibition of GABA transaminase in rat brain by Kitz-Wilson plot
T1 sequence (P50554 whole entry): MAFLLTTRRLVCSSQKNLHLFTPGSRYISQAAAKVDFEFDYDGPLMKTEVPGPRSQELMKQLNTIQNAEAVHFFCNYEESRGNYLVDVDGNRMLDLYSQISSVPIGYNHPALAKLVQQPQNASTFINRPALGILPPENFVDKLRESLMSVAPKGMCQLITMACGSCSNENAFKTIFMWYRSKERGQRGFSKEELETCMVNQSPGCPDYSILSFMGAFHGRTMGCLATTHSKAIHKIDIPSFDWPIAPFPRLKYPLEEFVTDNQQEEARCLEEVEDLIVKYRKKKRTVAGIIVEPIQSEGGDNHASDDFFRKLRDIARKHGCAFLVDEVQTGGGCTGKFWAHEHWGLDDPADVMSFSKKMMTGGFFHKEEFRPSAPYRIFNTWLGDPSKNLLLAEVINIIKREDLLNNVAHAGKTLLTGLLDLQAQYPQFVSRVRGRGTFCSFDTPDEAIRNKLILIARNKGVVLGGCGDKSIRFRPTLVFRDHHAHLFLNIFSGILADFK
How it was run: (§1)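 GABA-T was isolated from rat brain. For time-dependent inactivation, log remaining activity was plotted against time at each inactivator concentration. Inverse slopes were then plotted against inverse inactivator concentration, and K_I and k_inact were taken from a Kitz–Wilson plot.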

[2] = biological target: 4-aminobutyrate aminotransferase, mitochondrial (Rattus norvegicus) (UniProt P50554); test: Inhibition of GABA transaminase in rat brain at 45 uM after 40 mins in presence of alpha-ketoglutarate
Chain of 4-aminobutyrate aminotransferase, mitochondrial (Rattus norvegicus) (P50554 28-500 limits assumed): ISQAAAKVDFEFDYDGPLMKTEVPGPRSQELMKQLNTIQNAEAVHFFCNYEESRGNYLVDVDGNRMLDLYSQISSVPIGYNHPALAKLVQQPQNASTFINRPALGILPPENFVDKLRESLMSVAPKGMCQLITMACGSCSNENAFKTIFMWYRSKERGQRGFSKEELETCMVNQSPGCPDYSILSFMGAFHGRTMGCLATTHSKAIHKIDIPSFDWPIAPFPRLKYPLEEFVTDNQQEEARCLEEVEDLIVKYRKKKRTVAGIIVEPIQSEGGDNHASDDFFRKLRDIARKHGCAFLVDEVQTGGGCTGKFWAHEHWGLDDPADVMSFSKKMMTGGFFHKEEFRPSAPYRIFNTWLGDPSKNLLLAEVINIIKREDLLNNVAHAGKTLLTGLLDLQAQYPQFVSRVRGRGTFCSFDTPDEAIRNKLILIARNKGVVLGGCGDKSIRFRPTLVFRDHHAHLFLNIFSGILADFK
How it was run: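 Rat brain GABA-T was incubated with GABA, inhibitor (45 μM) and varying α-ketoglutarate concentrations together for 40 min before enzyme activity was measured.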

[3] = biological target: 4-aminobutyrate aminotransferase, mitochondrial (Rattus norvegicus) (UniProt P50554); test: Inhibition of GABA transaminase in rat brain at 60 uM after 30 mins by gel filtration
How it was run: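 Rat brain GABA-T was incubated with 60 μM inhibitor at 25 °C for 30 min and an aliquot was assayed. The remaining mixture was passed through Sephadex G50 to remove small molecules and assayed again. An identical sample without inactivator served as control. Values are mean ± SEM, n = 6.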

[4] = biological target: 4-aminobutyrate aminotransferase, mitochondrial (Rattus norvegicus) (UniProt P50554); test: Ratio of Kinact to KI for GABA transaminase in rat brain; how it was run: as §1
[5] = biological target: T1, 4-aminobutyrate aminotransferase, mitochondrial; test: (§2) Activity of GABA transaminase in rat brain
[6] = biological target: 4-aminobutyrate aminotransferase, mitochondrial (Rattus norvegicus) (UniProt P50554); test: as §2
[7] = biological target: 4-aminobutyrate aminotransferase, mitochondrial (Rattus norvegicus) (UniProt P50554); test: Inhibition of GABA transaminase in rat brain at 30 uM for 40 mins in presence of 30 mM alpha-ketoglutarate
How it was run: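 Rat brain GABA-T was preincubated with inhibitor (30 μM) for 40 min. Increasing concentrations of α-ketoglutarate, up to 30 mM, were then added and residual activity was measured. A no-inactivator control was run. Values are mean ± SEM, n = 6.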

Structure (SMILES)	IC50 [1] [µM]	Activity [2]	Activity [3]	Ratio [4]	Ki [5] [µM]	Kinact [6] [min⁻¹]	Activity [7]
O=C(CCCl)c1ccc(O)cc1	3.99	inactive	Active	1.88	24.3	0.0457	Active
O=Cc1ccc(O)cc1 [4-HYDROXYBENZALDEHYDE]	16.5	–	–	–	–	–	–
